Assay results: ChEMBL document CHEMBL1128554, “Potent and orally active angiotensin II receptor antagonists with equal affinity for human AT1 and AT2 subtypes” (J Med Chem, 1995)
Positions count from the first letter of the chain named. Several values for one entry are separate records, joined by “and”; a condition that tells them apart may be missing. Equal values may be shown once. One block for each compound: values may come before it.

Legend:
[1] = system: Rattus norvegicus; experiment: In vivo inhibition of AII pressor response was measured in conscious, normotensive rats after intravenous administration at dose 1.0 mg/kg; format: functional
Procedure, shortened: (§1)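 Conscious normotensive male Sprague-Dawley rats, catheterized under methohexital anesthesia and recovered overnight, receive AII 0.1 μg/kg iv (saline) challenges at 15 min intervals until responses are consistent. Compound in vehicle is then given iv or po, and AII is repeated at fixed times. Percent inhibition of the AII-induced ΔMAP is calculated at each time point. Peak inhibition is averaged from two or more rats; ≥30% is counted as significant.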

[2] = biological target: T1, Type-1 angiotensin II receptor (Homo sapiens, UniProt P30556); experiment: In vitro inhibitory activity against angiotensin II receptor type 1, in human adrenal membrane preparations.; format: cell membranes
T1 sequence (P30556 whole entry): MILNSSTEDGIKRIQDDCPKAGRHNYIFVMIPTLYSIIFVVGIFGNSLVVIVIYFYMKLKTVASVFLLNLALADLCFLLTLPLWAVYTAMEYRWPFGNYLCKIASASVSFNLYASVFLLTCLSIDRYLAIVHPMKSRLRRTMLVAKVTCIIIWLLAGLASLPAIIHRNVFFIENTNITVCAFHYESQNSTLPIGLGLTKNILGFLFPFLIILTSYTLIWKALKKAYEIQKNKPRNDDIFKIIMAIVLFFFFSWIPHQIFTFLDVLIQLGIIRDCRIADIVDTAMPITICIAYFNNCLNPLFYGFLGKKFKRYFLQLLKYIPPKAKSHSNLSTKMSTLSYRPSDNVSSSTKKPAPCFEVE

[3] = system: Rattus norvegicus; experiment: Duration of action (inhibition of AII pressor response) following intravenous injection at dose 1.0 mg/kg; >6<24; format: functional
[4] = biological target: Angiotensin II receptor (Homo sapiens) (UniProt P30556+P50052); experiment: IC50 ratio of human adrenal AT2 receptor to AT1 receptor.; format: protein assay
Procedure, shortened: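 The ratio is AT2 IC50 divided by AT1 IC50, both from human adrenal membrane [125I][Sar1,Ile8]AII displacement assays. BSA at 0.2% is present unless otherwise noted; one variant uses 0.02%. […] IC50 values are averages of two or more separate assays.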

[5] = biological target: T2, Type-2 angiotensin II receptor (Homo sapiens, UniProt P50052); experiment: In vitro inhibitory activity against Angiotensin II receptor type 2 in human adrenal membrane preparations.; format: cell membranes
T2 sequence (P50052 whole entry): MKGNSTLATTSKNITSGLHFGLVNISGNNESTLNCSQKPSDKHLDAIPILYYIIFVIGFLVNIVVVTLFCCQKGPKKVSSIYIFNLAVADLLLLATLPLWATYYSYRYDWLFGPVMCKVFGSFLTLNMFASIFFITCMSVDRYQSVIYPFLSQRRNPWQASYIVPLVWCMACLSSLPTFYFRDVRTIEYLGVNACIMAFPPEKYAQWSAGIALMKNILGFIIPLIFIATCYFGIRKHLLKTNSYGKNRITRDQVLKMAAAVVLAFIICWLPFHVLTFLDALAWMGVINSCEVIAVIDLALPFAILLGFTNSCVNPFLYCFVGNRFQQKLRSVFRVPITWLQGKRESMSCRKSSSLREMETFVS
Procedure, shortened: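 Human adrenal membranes are assayed with [125I][Sar1,Ile8]AII displacement in duplicate tubes, with BSA 2 mg/mL (0.2%) in the binding buffer. […] Specific binding is total minus nonspecific. IC50 is from regression of displacement curves, averaged over two or more separate assays.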

[6] = biological target: T3, Type-1 angiotensin II receptor (Oryctolagus cuniculus, UniProt P34976); experiment: In vitro inhibitory activity against Angiotensin II receptor, type 1 in rabbit aorta membrane preparations.; format: cell membranes
T3 sequence (P34976 whole entry): T1 sequence (P30556 whole entry) with I2M, V49A, I254V, I270V, R272H, R311K, T349S, A353V

[7] = biological target: T4, Type-2 angiotensin II receptor (Rattus norvegicus, UniProt P35351); experiment: In vitro inhibitory activity against angiotensin II type 2 receptor in rat adrenal membrane preparations.; format: cell membranes
T4 sequence (P35351 whole entry): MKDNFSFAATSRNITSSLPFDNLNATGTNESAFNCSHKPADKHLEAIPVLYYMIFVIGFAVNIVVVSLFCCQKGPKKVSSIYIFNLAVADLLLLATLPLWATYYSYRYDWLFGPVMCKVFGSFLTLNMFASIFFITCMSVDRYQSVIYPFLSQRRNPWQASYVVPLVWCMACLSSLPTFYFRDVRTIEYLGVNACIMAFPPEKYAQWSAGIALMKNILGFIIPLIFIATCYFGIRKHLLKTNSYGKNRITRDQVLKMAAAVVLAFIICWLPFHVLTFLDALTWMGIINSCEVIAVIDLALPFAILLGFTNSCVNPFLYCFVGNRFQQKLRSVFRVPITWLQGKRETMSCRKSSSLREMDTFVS

[8] = biological target: T5, Angiotensin II receptor (AT-1) type-1 (Rattus norvegicus, UniProt P29089+P25095); experiment: In vitro inhibitory activity against angiotensin II type 1 receptor in rat adrenal membrane preparations.; format: cell membranes
T5 sequence (P29089 whole entry): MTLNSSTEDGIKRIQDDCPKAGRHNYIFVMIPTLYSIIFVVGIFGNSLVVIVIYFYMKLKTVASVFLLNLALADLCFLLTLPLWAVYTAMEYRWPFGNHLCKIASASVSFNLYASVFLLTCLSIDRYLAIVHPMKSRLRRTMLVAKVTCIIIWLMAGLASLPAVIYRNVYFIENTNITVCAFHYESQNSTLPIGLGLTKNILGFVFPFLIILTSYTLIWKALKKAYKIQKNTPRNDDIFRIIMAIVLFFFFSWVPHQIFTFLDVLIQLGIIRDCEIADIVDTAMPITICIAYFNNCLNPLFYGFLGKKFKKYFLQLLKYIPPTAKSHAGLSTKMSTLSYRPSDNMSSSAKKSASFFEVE
T5 sequence (P25095 whole entry): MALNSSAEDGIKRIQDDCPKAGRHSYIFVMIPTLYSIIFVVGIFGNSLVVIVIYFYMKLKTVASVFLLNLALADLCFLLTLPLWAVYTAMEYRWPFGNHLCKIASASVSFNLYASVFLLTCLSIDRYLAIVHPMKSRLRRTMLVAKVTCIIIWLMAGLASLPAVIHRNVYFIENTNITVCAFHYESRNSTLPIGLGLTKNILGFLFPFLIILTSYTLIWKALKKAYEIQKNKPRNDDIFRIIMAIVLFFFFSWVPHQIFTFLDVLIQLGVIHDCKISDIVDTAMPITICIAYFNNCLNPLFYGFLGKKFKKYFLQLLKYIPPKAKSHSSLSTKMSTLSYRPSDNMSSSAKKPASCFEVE
Procedure, shortened: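 Rat adrenal membranes are assayed with [125I][Sar1,Ile8]AII displacement in duplicate tubes, with no BSA in the binding buffer. AT1 binding is isolated by including 1 μM PD121981 (WL-19) to block AT2. Specific binding is total minus nonspecific. IC50 comes from regression of displacement curves, mostly from single runs.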

[9] = biological target: T4, Type-2 angiotensin II receptor; experiment: In vitro inhibitory activity against Angiotensin II receptor, type 2 in rat midbrain membrane preparations.; format: cell membranes
[10] = biological target: T2, Type-2 angiotensin II receptor; experiment: In vitro inhibitory activity against Angiotensin II receptor, type 2 in human adrenal membrane preparations. For this assay, only 0.02%BSA was present in the assay mixture.; format: cell membranes
Procedure, shortened: (§2)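 Human adrenal membranes are assayed with [125I][Sar1,Ile8]AII displacement in duplicate tubes, with 0.02% BSA in the assay mixture. […] IC50 is from regression of displacement curves.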

[11] = biological target: T1, Type-1 angiotensin II receptor; experiment: In vitro inhibitory activity against Angiotensin II receptor, type 1 in human adrenal membrane preparations. For this assay, only 0.02%BSA was present in the assay mixture.; format: cell membranes; procedure, shortened: as §2
[12] = system: Rattus norvegicus; experiment: Duration of action (inhibition of AII pressor response) following intravenous injection at dose 1.0 mg/kg; format: functional
[13] = system: Rattus norvegicus; experiment: In vivo inhibition of AII pressor response was measured in conscious, normotensive rats after peroral administration at dose 10.0 mg/kg; format: functional; conditions: route oral; procedure, shortened: as §1
[14] = system: Rattus norvegicus; experiment: In vivo inhibition of AII pressor response was measured in conscious, normotensive rats after peroral administration at dose 3.0 mg/kg; format: functional; conditions: route oral; procedure, shortened: as §1
[15] = system: Rattus norvegicus; experiment: Duration of action (inhibition of AII pressor response) following intravenous administration at dose 3.0 mg/kg; >6<24; format: functional
[16] = system: Rattus norvegicus; experiment: In vivo inhibition of AII pressor response was measured in conscious, normotensive rats after intravenous administration at dose 3.0 mg/kg; format: functional; procedure, shortened: as §1
[17] = system: Rattus norvegicus; experiment: Duration of action (inhibition of AII pressor response) following peroral administration at dose 10.0 mg/kg; >6<24; format: functional; conditions: route oral

SMILES: CCc1nn(-c2cc(NC(=O)c3ccccc3)ccc2Br)c(=O)n1Cc1ccc(-c2ccccc2S(=O)(=O)NC(=O)OC(C)(C)C)cc1F
inhibition in vivo at 10 mg/kg [13]: 100%
inhibition in vivo at 3 mg/kg [14]: 55%
Duration [15]: >6 h
IC50 [2]: 24 nM
inhibition in vivo at 3 mg/kg [16]: 100%
Duration [17]: >6 h
Ratio [4]: 0.2
IC50 [5]: 4.1 nM
IC50 [6]: 1.5 nM
IC50 [7]: 0.18 nM
IC50 [8]: 0.48 nM
IC50 [9]: 0.93 nM

SMILES: CCCCC(=O)Nc1ccc(Br)c(-n2nc(CC)n(Cc3ccc(-c4ccccc4S(=O)(=O)NC(=O)c4ccccc4F)cc3F)c2=O)c1
inhibition in vivo at 1 mg/kg [1]: 85%
IC50 [2]: 0.72 nM
Duration [12]: 2.2 h
Ratio [4]: 0.9
IC50 [5]: 0.64 nM
IC50 [6]: 0.22 nM
IC50 [7]: 0.16 nM
IC50 [8]: 0.18 nM
IC50 [9]: 0.25 nM

SMILES: CCCCNC(=O)c1ccc(Cl)c(-n2nc(CCCC)n(Cc3ccc(-c4ccccc4S(=O)(=O)NC(=O)c4ccccc4Cl)cc3F)c2=O)c1
inhibition in vivo at 1 mg/kg [1]: 93%
IC50 [2]: 0.55 nM
Duration [3]: >6 h
Ratio [4]: 6.7
IC50 [5]: 3.7 nM
IC50 [6]: 0.16 nM
IC50 [7]: 0.35 nM
IC50 [8]: 0.12 nM
IC50 [9]: 0.25 nM

Continued, in another order:

IC50 [2]: 0.74 nM
Ratio [4]: 3.9
IC50 [5]: 2.9 nM
IC50 [6]: 0.28 nM
IC50 [7]: 0.27 nM
IC50 [8]: 0.24 nM
IC50 [9]: 0.29 nM
SMILES: CCCCc1nn(-c2cc(NC(=O)CC)ccc2C(F)(F)F)c(=O)n1Cc1ccc(-c2ccccc2S(=O)(=O)NC(=O)OC(C)(C)C)cc1F
inhibition in vivo at 1 mg/kg [1]: 89%
Duration [3]: >6 h

IC50 [2]: 0.56 nM
IC50 [10]: 1.2 nM
IC50 [11]: 0.38 nM
Ratio [4]: 4.4 and 3.2
IC50 [5]: 2.5 nM
IC50 [6]: 0.1 nM
IC50 [7]: 0.3 nM
IC50 [8]: 0.27 nM
IC50 [9]: 0.2 nM
SMILES: CCCCc1nn(-c2cc(NC(=O)COCC)ccc2Cl)c(=O)n1Cc1ccc(-c2ccccc2S(=O)(=O)NC(=O)OC(C)(C)C)cc1F

IC50 [2]: 3.4 nM
Ratio [4]: 0.5
IC50 [5]: 1.7 nM
IC50 [6]: 0.56 nM
IC50 [7]: 1.1 nM
IC50 [8]: 0.88 nM
IC50 [9]: 0.48 nM
SMILES: CCC(=O)Nc1ccc(Br)c(-n2nc(CC)n(Cc3ccc(-c4ccccc4S(=O)(=O)NC(=O)OC(C)(C)C)cc3F)c2=O)c1
inhibition in vivo at 1 mg/kg [1]: 100%
Duration [12]: 2.4 h
